# Experimental data pooled from the literature.
# Each line is one published result; the experiments were not run side by side.
# Target: SRSF protein kinase 3 (SRPK3, Homo sapiens, UniProt Q9UPE1)
SMILES,assay,setting,endpoint,value
N#Cc1ccc(NC(=O)Nc2ccccc2)cc1,"cell-free assay, competition with immobilised ligand",25 µM,inhibition,90.3%
CC#CC(=O)N1CCC[C@H]1c1nc(-c2ccc(C(=O)Nc3ccccn3)cc2)c2c(N)nccn12,"enzyme activity, inhibitor",1 µM,inhibition,0%
CCCCC(=O)Nc1ccc(-c2ccc3ncn(CCC)c(=O)c3c2)cn1,"binding, competition with immobilised ligand",0.5 µM,remaining binding,92%
C#Cc1cnc(Nc2ccnc(CO)c2)nc1Nc1ccccc1S(C)(=O)=NC#N (centres unmarked),cell-free assay,1 µM,remaining signal,47%
CN1CCN(C(=O)c2ccc(NC(=O)Nc3ccc(N(C)c4ccnc(Nc5ccc(CS(C)(=O)=O)cc5)n4)cc3)cc2)CC1,binding,1 µM,remaining binding,7.7%
C=CC(=O)N1CCC[C@@H](n2nc(-c3ccc(Oc4ccccc4)cc3)c3c(N)ncnc32)C1,"enzyme activity, inhibitor",1 µM,inhibition,16%
Cc1ccc(NC(=O)c2ccnc(C(F)(F)F)c2)cc1-c1cc(OCCO)nc(N2CCOCC2)c1,binding,1 µM,remaining binding,93%
CC(C)S(=O)(=O)c1ccc2nccc(Nc3ccc4sc(C5CCCC5)nc4c3)c2c1,"enzyme activity, inhibitor",1 µM,activity vs control,110%
